According to ChEMBL document CHEMBL1144027, “Synthesis and antimycobacterial evaluation of newer 1-cyclopropyl-1,4-dihydro-6-fluoro-7-(substituted secondary amino)-8-methoxy-5-(sub)-4-oxoquinoline-3-carboxylic acids” (Bioorg Med Chem, 2008):
In brackets after ≈: the same amount, converted by molar mass.

Columns and labels:
[1] = tested on: Mycolicibacterium smegmatis; test: Antimycobacterial activity against Mycobacterium smegmatis MC2 by agar dilution method; assay type: functional
Procedure, shortened: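 Agar dilution in Middlebrook 7H11 agar with OADC, run along NCCLS-recommended lines; M. smegmatis ATCC 14468 (MC2); MIC determined in duplicate.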

Vero = test: Cytotoxicity against african green monkey Vero cells after 72 hrs by MTT assay; assay type: cell-based; details: Chlorocebus sabaeus
Procedure, shortened: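 Mammalian Vero cells exposed to compounds at 62.5 µg/ml for 72 h; viability read by cellular conversion of MTT to formazan (Cell Titer 96 non-radioactive proliferation assay).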

[2] = tested on: Mycobacterium tuberculosis; test: Antimycobacterial activity against Mycobacterium tuberculosis H37Rv by agar dilution method; assay type: functional
Procedure, shortened: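 Agar dilution MIC on Middlebrook 7H11 agar with OADC, following the NCCLS-recommended approach, run in duplicate. The MDR clinical isolate was resistant to isoniazid, rifampicin, ethambutol and ofloxacin.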

[3] = target: DNA gyrase subunit B (Mycobacterium smegmatis (strain ATCC 700084 / mc(2)155), UniProt A0QNE0); test: Inhibition of Mycobacterium smegmatis MC2 DNA gyrase GyrB ATPase supercoiling activity; parameters: species or system Mycolicibacterium smegmatis
Sequence of DNA gyrase subunit B (Mycobacterium smegmatis (strain ATCC 700084 / mc(2)155), UniProt A0QNE0) (A0QNE0 whole entry): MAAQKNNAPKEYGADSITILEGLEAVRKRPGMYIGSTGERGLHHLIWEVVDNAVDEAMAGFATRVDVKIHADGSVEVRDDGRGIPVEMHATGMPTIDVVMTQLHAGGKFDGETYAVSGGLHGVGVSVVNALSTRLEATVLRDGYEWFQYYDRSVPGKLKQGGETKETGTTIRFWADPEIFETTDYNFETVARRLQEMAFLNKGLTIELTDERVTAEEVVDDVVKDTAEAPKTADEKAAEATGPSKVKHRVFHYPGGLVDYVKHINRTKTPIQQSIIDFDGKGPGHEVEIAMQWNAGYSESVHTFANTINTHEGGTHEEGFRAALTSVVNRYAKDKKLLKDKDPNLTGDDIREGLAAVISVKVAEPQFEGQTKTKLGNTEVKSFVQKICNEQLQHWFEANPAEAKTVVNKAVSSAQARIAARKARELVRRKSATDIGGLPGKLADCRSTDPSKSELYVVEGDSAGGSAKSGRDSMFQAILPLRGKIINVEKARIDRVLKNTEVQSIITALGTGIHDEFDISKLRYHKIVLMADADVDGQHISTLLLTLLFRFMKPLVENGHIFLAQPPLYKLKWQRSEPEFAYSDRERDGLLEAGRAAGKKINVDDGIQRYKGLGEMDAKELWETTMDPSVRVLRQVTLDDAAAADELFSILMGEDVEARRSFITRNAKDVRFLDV
Procedure, shortened: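 Gyrase purified from M. smegmatis MC2 cells; compounds in DMSO pre-incubated with enzyme, then 400 ng relaxed pUC18 added in 35 mM Tris-HCl pH 7.5, 5 mM MgCl2, 25 mM K glutamate, 2 mM spermidine, 2 mM ATP, BSA, tRNA, 5% glycerol; 30 min; heat-stopped 65 °C 15 min; agarose gel, ethidium bromide staining; ciprofloxacin 10 µg/ml and 5% DMSO controls.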

Mus musculus [4] = test: Phototoxicity in Swiss albino mouse assessed as ear thickness at 140 mg/kg, po after 4 hrs of irradiation; assay type: organism-based; parameters: dose 140 mg/kg, route oral; details: in vivo
Procedure, shortened: (§1)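 Female Swiss albino mice (~2 months, 20-25 g), fasted ≥18 h, single 140 mg/kg oral gavage dose; groups of 6 (compound, lomefloxacin HCl 140 mg/kg, 0.5% carboxymethylcellulose vehicle 10 ml/kg); UV irradiation 4 h (~18 J/cm²) right after dosing; both ears scored for erythema, oedema, thickness pre-dose, at end of irradiation, and ~24-96 h; thickness given as mean of both ears ± SEM.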

Mus musculus [5] = test: Phototoxicity in Swiss albino mouse assessed as ear thickness at 140 mg/kg, po after 24 hrs of irradiation; assay type: organism-based; parameters: dose 140 mg/kg, route oral; details: in vivo; procedure, shortened: as §1
Mus musculus [6] = test: Phototoxicity in Swiss albino mouse assessed as ear thickness at 140 mg/kg, po after 48 hrs of irradiation; assay type: organism-based; parameters: dose 140 mg/kg, route oral; details: in vivo; procedure, shortened: as §1
Mus musculus [7] = test: Phototoxicity in Swiss albino mouse assessed as ear thickness at 140 mg/kg, po after 72 hrs of irradiation; assay type: organism-based; parameters: dose 140 mg/kg, route oral; details: in vivo; procedure, shortened: as §1
Mus musculus [8] = test: Phototoxicity in Swiss albino mouse assessed as ear thickness at 140 mg/kg, po after 96 hrs of irradiation; assay type: organism-based; parameters: dose 140 mg/kg, route oral; details: in vivo; procedure, shortened: as §1
Mus musculus [9] = test: Phototoxicity in Swiss albino mouse assessed as erythema incidence at 140 mg/kg, po after 24 hrs of irradiation; assay type: organism-based; parameters: dose 140 mg/kg, route oral; details: in vivo; procedure, shortened: as §1
Mus musculus [10] = test: (§2) Phototoxicity in Swiss albino mouse assessed as erythema incidence at 140 mg/kg, po after 48 hrs of irradiation; assay type: organism-based; parameters: dose 140 mg/kg, route oral; details: in vivo; procedure, shortened: as §1
Mus musculus [11] = test: as §2; assay type: organism-based; parameters: dose 140 mg/kg, route oral; details: in vivo; procedure, shortened: as §1; remark: listed apart in the source
Mus musculus [12] = test: Phototoxicity in Swiss albino mouse assessed as erythema incidence at 140 mg/kg, po after 96 hrs of irradiation; assay type: organism-based; parameters: dose 140 mg/kg, route oral; details: in vivo; procedure, shortened: as §1
[13] = tested on: Mycobacterium tuberculosis; test: Antimycobacterial activity against Mycobacterium tuberculosis ATCC 35801 infected in CD1 mouse assessed as bacterial load in lungs at 50 mg/kg, ip after 10 days; assay type: functional; details: route intraperitoneal
Procedure, shortened: (§3)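 Female CD-1 mice, 6 weeks old, six per group, infected IV via caudal vein with ~10⁷ viable organisms. Intraperitoneal treatment started 10 days after inoculation and ran 10 days. At 35 days post-infection, spleens and right lungs were homogenised and serially 10-fold diluted onto 7H10 agar, incubated 4 weeks at 37 °C in ambient air. CFU compared with vehicle-treated controls.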

[14] = tested on: Mycobacterium tuberculosis; test: Antimycobacterial activity against Mycobacterium tuberculosis ATCC 35801 infected in CD1 mouse assessed as bacterial load in spleen at 50 mg/kg, ip after 10 days; assay type: functional; details: route intraperitoneal; procedure, shortened: as §3
Mus musculus [15] = test: Phototoxicity in Swiss albino mouse assessed as erythema incidence at 140 mg/kg, po after 4 hrs of irradiation; assay type: organism-based; parameters: dose 140 mg/kg, route oral; details: in vivo; procedure, shortened: as §1

SMILES	MIC [1]	IC50 (Vero)	MIC [2]	IC50 [3]	other results
COc1c(N2CCN(C)C(c3ccccc3)C2)c(F)c([N+](=O)[O-])c2c(=O)c(C(=O)O)cn(C3CC3)c12 (centres undefined)	6.3 µM (≈ 3.13 µg/mL)	126 µM	3.14 µM (≈ 1.56 µg/mL)		
CCN(CC)C(=O)C1CCCN(c2c(F)cc3c(=O)c(C(=O)O)cn(C4CC4)c3c2OC)C1 (centres undefined)	0.85 µM (≈ 0.391 µg/mL)	136 µM	1.69 µM (≈ 0.777 µg/mL)	> 109 µM	Activity (Mus musculus [4]): 0.38 mm; Activity (Mus musculus [5]): 0.36 mm; Activity (Mus musculus [6]): 0.37 mm; Activity (Mus musculus [7]): 0.39 mm; Activity (Mus musculus [8]): 0.39 mm; Activity (Mus musculus [9]): Non-toxic; Activity (Mus musculus [10]): Non-toxic; Activity (Mus musculus [11]): Non-toxic; Activity (Mus musculus [12]): Non-toxic
COc1c(N2CCN(C(=O)c3ccco3)CC2)c(F)c([N+](=O)[O-])c2c(=O)c(C(=O)O)cn(C3CC3)c12	12.5 µM (≈ 6.25 µg/mL)		6.25 µM (≈ 3.13 µg/mL)		
COc1c(N2CCN(Cc3ccc4c(c3)OCO4)CC2)c(F)cc2c(=O)c(C(=O)O)cn(C3CC3)c12	3.15 µM (≈ 1.56 µg/mL)	126 µM	1.57 µM (≈ 0.778 µg/mL)	> 101 µM	
COc1c(N2CCc3ccccc3C2C(=O)NC(C)(C)C)c(F)c([N+](=O)[O-])c2c(=O)c(C(=O)O)cn(C3CC3)c12 (centres undefined)	2.82 µM (≈ 1.56 µg/mL)	113 µM	1.41 µM (≈ 0.779 µg/mL)	> 90.5 µM	
COc1c(N2CCC3(CC2)OCCO3)c(F)cc2c(=O)c(C(=O)O)cn(C3CC3)c12	1.86 µM (≈ 0.778 µg/mL)	149 µM	0.93 µM (≈ 0.389 µg/mL)	> 119 µM	Activity [13]: 6.12; Activity [14]: 6.41
COc1c(N2CCN(C(c3ccccc3)c3ccc(Cl)cc3)CC2)c(F)c([N+](=O)[O-])c2c(=O)c(C(=O)O)cn(C3CC3)c12 (centres undefined)	10.3 µM (≈ 6.25 µg/mL)	103 µM	1.28 µM (≈ 0.777 µg/mL)		
COc1c(N2CCN(C(=O)C3COc4ccccc4O3)CC2)c(F)cc2c(=O)c(C(=O)O)cn(C3CC3)c12 (centres undefined)	1.49 µM (≈ 0.78 µg/mL)	119 µM	1.49 µM (≈ 0.78 µg/mL)	57.3 µM	Activity (Mus musculus [4]): 0.31 mm; Activity (Mus musculus [5]): 0.32 mm; Activity (Mus musculus [6]): 0.33 mm; Activity (Mus musculus [7]): 0.33 mm; Activity (Mus musculus [8]): 0.32 mm; Activity (Mus musculus [15]): Non-toxic; Activity (Mus musculus [9]): Non-toxic; Activity (Mus musculus [10]): Non-toxic; Activity (Mus musculus [11]): Non-toxic; Activity (Mus musculus [12]): Non-toxic
COc1c(N2CCN(C(=O)c3ccco3)CC2)c(F)cc2c(=O)c(C(=O)O)cn(C3CC3)c12	13.7 µM (≈ 6.25 µg/mL)		13.7 µM (≈ 6.25 µg/mL)		
COc1ccc(CC2C3=C(CCCC3)CCN2c2c(F)c(N)c3c(=O)c(C(=O)O)cn(C4CC4)c3c2OC)cc1 (centres undefined)	5.72 µM (≈ 3.13 µg/mL)	114 µM	2.85 µM (≈ 1.56 µg/mL)		
COc1c(N2CCn3cc(C(=O)O)nc3C2)c(F)c([N+](=O)[O-])c2c(=O)c(C(=O)O)cn(C3CC3)c12	6.42 µM (≈ 3.13 µg/mL)	128 µM	3.12 µM (≈ 1.52 µg/mL)		
COc1c(N2CCC(n3c(=O)[nH]c4cc(Cl)ccc43)CC2)c(F)c([N+](=O)[O-])c2c(=O)c(C(=O)O)cn(C3CC3)c12	10.9 µM (≈ 6.25 µg/mL)		5.47 µM (≈ 3.13 µg/mL)		
COc1c(N2CCN(C(c3ccccc3)c3ccc(Cl)cc3)CC2)c(F)cc2c(=O)c(C(=O)O)cn(C3CC3)c12 (centres undefined)	44.5 µM (≈ 25 µg/mL)		11.1 µM (≈ 6.25 µg/mL)		
COc1c(N2CCC(n3c(=O)[nH]c4cc(Cl)ccc43)CC2)c(F)cc2c(=O)c(C(=O)O)cn(C3CC3)c12	5.94 µM (≈ 3.13 µg/mL)		5.94 µM (≈ 3.13 µg/mL)		
COc1c(N2CCN(Cc3ccc4c(c3)OCO4)CC2)c(F)c(N)c2c(=O)c(C(=O)O)cn(C3CC3)c12	6.13 µM (≈ 3.13 µg/mL)		3.06 µM (≈ 1.56 µg/mL)		
CCN(CC)C(=O)C1CCCN(c2c(F)c([N+](=O)[O-])c3c(=O)c(C(=O)O)cn(C4CC4)c3c2OC)C1 (centres undefined)	12.4 µM (≈ 6.25 µg/mL)	124 µM	1.55 µM (≈ 0.782 µg/mL)		
COc1c(N2CCC(O)(c3ccc(Cl)cc3)CC2)c(F)c([N+](=O)[O-])c2c(=O)c(C(=O)O)cn(C3CC3)c12	11.8 µM (≈ 6.25 µg/mL)		5.88 µM (≈ 3.13 µg/mL)		
COc1ccc(CC2C3=C(CCCC3)CCN2c2c(F)cc3c(=O)c(C(=O)O)cn(C4CC4)c3c2OC)cc1 (centres undefined)	2.93 µM (≈ 1.56 µg/mL)	117 µM	1.46 µM (≈ 0.778 µg/mL)	75.1 µM	
